Measurements as given in ChEMBL document CHEMBL1139556, “Synthesis and biological evaluation of gemcitabine-lipid conjugate (NEO6002)” (Bioorg Med Chem Lett, 2005).

Columns and labels:
[1] = test system: Cell line; assay: Ability (9 umol/kg) tested for inhibition of BxPC-3 human pancreatic tumor growth (n=8); format: functional
Outline: (§1)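 BxPC-3 human pancreatic tumour cells (5 × 10⁶) implanted subcutaneously in SCID mice. At 80–160 mm³, tumours randomised into groups. Dosing on days 1, 7, 15, 22, 26, 29 and 33, with an equal-volume vehicle control group. Tumour volume measured by Vernier calipers, followed up to 50 days. % growth = 100 × (Vt/V0), where V0 is the volume on the first treatment day.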

[2] = test system: Cell line; assay: Ability (18 umol/kg) tested for inhibition of BxPC-3 human pancreatic tumor growth (n=8); format: functional; outline: as §1
[3] = test system: Cell line; assay: Ability (36 umol/kg) tested for inhibition of BxPC-3 human pancreatic tumor growth (n=8); format: functional; outline: as §1
[4] = Ability (36 umol/kg) tested on mortality of non-diseased CD2F1 mice at day 8 (n=8); format: ADME; conditions: CD2F1, mouse, in vivo
Outline: (§2)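 Multiple-dose toxicity in non-diseased CD2F1 mice. Five or six daily doses given (schedule days 1–5 or 1–6). Mortality recorded, reported as % mortality at day 8.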

[5] = Ability (27 umol/kg) tested on mortality of non-diseased CD2F1 mice at day 8 (n=8); format: ADME; conditions: CD2F1, mouse, in vivo; outline: as §2
[6] = Ability (18 umol/kg) tested on mortality of non-diseased CD2F1 mice at day 8 (n=8); format: ADME; conditions: CD2F1, mouse, in vivo; outline: as §2

SMILES	Growth [1] [%]	Growth [2] [%]	Growth [3] [%]	mortality at 8 day [4] [%]	mortality at 8 day [5] [%]	mortality at 8 day [6] [%]
CCCCCCOCC(COP(=O)(OC)OCC(COP(=O)(OC)OCC(COCCCCCC)OCCCCCC)OC(=O)CCC(=O)OC[C@H]1O[C@@H](n2ccc(N)nc2=O)C(F)(F)[C@@H]1O)OCCCCCC (stereo partly drawn)	1387	1393	1022	–	–	–
Nc1ccn([C@@H]2O[C@H](CO)[C@@H](O)C2(F)F)c(=O)n1 [GEMCITABINE]	1942	2007	–	100	100	0
